The values below come from ChEMBL document CHEMBL5653631, “A Potent and Selective ULK1 Inhibitor Suppresses Autophagy and Sensitizes Cancer Cells to Nutrient Stress” (iScience, 2018).

Assay [1] addresses Protein kinase C beta type (Homo sapiens) (UniProt P05771). In words: Inhibition of human recombinant PKCb at 15 nM in presence of ATP by radiometric assay relative to control.
The target in assay [2] is Homeodomain-interacting protein kinase 3 (Homo sapiens) (UniProt Q9H422). Briefly: Inhibition of human recombinant HIPK3 at 15 nM related to control ULK1.
The target of assay [3] is T1, NUAK family SNF1-like kinase 2 (Homo sapiens) (UniProt Q9H093).
T1 sequence (whole entry): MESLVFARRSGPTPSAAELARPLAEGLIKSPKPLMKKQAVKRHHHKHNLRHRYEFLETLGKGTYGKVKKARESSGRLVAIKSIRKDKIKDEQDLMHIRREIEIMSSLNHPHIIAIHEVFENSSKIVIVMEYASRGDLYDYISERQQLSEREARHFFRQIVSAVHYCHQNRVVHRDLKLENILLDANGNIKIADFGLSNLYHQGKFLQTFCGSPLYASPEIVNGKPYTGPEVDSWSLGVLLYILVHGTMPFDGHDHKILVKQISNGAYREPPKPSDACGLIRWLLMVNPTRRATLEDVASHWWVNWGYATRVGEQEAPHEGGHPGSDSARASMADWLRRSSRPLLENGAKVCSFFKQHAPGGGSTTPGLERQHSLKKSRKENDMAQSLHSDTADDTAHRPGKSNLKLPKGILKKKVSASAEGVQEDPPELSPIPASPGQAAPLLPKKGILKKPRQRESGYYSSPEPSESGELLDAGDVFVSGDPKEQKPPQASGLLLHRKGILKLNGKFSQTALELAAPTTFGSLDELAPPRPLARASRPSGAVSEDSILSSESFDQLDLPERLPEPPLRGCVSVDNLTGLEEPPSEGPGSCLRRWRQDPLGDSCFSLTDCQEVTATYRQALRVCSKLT
Briefly: Inhibition of human recombinant NuaK2 at 40 nM in presence of ATP by radiometric assay relative to control.

Assay [4] deals with Aurora kinase B (Homo sapiens) (UniProt Q96GD4). Briefly: Inhibition of human recombinant AurB at 40 nM in presence of ATP by radiometric assay relative to control. The procedure, abridged: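 Part of a radiometric in vitro activity panel of 327 recombinant human kinases. Each kinase was tested in duplicate at one inhibitor concentration. Activity remaining was expressed as a percentage of the vehicle control, and percent inhibition was taken as 100 minus that value.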

Assay [5] deals with Protein kinase C delta type (Homo sapiens) (UniProt Q05655). In words: Inhibition of human recombinant PKCd at 40 nM in presence of ATP by radiometric assay relative to control.
In assay [6] the target is Tyrosine-protein kinase FRK (Homo sapiens) (UniProt P42685). Briefly: Inhibition of human recombinant FRK at 40 nM in presence of ATP by radiometric assay relative to control.
Assay [7] deals with Tyrosine-protein kinase Tec (Homo sapiens) (UniProt P42680). In words: Inhibition of human recombinant TEC at 500 nM related to control ULK1.
Assay [8] deals with T2, Serine/threonine-protein kinase TAO2 (Homo sapiens) (UniProt Q9UL54).
T2 sequence (whole entry): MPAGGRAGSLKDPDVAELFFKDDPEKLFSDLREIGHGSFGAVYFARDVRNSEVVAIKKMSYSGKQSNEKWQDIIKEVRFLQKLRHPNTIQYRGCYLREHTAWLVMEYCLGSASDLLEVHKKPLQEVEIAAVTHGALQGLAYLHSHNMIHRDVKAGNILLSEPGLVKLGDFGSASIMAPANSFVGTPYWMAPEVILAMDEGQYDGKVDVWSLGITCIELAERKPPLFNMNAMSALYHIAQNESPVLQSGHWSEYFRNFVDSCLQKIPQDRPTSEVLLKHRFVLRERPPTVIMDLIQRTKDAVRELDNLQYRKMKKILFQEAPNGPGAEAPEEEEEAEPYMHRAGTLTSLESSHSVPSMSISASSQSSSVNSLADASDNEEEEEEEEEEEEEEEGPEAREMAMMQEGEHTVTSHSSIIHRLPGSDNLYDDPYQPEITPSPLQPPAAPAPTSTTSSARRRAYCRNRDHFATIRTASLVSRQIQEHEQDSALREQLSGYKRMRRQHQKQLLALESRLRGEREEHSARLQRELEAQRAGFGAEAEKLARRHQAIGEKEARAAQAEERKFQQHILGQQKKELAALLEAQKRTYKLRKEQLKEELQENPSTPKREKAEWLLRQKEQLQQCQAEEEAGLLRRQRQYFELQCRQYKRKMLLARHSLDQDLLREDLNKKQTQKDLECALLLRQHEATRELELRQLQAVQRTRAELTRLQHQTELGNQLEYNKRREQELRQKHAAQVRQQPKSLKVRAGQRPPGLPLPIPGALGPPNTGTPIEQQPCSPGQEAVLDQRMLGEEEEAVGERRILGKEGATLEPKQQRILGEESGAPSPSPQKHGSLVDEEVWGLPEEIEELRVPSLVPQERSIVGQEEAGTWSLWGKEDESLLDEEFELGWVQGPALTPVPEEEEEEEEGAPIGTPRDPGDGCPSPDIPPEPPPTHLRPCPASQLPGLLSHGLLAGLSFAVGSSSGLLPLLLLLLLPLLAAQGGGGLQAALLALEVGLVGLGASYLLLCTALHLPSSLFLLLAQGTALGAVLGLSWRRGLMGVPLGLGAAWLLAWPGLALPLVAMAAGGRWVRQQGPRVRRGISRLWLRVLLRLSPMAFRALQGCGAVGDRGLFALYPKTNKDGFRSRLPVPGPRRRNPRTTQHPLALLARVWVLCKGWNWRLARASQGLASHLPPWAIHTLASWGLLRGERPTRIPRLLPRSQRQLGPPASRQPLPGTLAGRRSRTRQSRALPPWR
In words: Inhibition of human recombinant TAO2 at 500 nM in presence of ATP by radiometric assay relative to control.

The target in assay [9] is Serine/threonine-protein kinase WNK2 (Homo sapiens) (UniProt Q9Y3S1). Briefly: Inhibition of human recombinant Wnk2 at 500 nM in presence of ATP by radiometric assay relative to control.
The target of assay [10] is MAP kinase-interacting serine/threonine-protein kinase 2 (Homo sapiens, UniProt Q9HBH9). Briefly: Inhibition of human recombinant MNK2 at 500 nM related to control ULK1.

Structures are written as SMILES.

Sequence of Protein kinase C delta type (Homo sapiens) (Q05655 whole entry, looked up): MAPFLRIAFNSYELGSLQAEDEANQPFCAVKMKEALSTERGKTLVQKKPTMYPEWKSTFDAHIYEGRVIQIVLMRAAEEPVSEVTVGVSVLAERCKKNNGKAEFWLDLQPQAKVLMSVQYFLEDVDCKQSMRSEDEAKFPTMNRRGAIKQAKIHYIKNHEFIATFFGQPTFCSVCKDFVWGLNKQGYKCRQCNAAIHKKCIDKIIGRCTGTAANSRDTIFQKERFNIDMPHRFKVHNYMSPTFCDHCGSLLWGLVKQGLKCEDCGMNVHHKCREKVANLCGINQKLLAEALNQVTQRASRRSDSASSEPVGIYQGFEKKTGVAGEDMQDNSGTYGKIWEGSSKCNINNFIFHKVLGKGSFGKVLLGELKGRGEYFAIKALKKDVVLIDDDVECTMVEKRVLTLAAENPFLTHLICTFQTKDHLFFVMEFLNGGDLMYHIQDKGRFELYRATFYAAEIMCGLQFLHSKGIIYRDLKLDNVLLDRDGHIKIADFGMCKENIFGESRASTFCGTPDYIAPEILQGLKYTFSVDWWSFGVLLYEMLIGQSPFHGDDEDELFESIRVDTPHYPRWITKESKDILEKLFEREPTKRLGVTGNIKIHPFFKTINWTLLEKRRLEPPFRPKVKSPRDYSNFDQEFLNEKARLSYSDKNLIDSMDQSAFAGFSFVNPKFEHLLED
Sequence of Protein kinase C beta type (Homo sapiens) (P05771 2-671 limits assumed): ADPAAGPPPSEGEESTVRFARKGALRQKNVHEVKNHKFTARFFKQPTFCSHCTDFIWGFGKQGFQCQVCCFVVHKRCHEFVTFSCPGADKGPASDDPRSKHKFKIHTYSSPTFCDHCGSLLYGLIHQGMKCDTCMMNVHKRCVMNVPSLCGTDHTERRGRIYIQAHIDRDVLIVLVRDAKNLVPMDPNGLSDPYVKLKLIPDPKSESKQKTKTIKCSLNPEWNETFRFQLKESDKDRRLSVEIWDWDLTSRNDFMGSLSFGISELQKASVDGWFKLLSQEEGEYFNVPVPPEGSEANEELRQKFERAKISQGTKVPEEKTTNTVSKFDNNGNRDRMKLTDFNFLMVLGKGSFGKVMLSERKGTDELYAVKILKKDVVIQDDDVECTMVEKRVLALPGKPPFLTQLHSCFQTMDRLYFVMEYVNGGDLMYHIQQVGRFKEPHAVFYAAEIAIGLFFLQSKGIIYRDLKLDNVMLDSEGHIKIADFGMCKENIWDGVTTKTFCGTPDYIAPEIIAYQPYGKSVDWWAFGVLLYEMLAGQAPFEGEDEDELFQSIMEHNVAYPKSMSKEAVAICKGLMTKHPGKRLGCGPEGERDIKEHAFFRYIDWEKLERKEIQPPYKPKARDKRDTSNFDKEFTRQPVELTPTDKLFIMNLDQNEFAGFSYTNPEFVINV
Sequence of Serine/threonine-protein kinase WNK2 (Homo sapiens) (Q9Y3S1 whole entry): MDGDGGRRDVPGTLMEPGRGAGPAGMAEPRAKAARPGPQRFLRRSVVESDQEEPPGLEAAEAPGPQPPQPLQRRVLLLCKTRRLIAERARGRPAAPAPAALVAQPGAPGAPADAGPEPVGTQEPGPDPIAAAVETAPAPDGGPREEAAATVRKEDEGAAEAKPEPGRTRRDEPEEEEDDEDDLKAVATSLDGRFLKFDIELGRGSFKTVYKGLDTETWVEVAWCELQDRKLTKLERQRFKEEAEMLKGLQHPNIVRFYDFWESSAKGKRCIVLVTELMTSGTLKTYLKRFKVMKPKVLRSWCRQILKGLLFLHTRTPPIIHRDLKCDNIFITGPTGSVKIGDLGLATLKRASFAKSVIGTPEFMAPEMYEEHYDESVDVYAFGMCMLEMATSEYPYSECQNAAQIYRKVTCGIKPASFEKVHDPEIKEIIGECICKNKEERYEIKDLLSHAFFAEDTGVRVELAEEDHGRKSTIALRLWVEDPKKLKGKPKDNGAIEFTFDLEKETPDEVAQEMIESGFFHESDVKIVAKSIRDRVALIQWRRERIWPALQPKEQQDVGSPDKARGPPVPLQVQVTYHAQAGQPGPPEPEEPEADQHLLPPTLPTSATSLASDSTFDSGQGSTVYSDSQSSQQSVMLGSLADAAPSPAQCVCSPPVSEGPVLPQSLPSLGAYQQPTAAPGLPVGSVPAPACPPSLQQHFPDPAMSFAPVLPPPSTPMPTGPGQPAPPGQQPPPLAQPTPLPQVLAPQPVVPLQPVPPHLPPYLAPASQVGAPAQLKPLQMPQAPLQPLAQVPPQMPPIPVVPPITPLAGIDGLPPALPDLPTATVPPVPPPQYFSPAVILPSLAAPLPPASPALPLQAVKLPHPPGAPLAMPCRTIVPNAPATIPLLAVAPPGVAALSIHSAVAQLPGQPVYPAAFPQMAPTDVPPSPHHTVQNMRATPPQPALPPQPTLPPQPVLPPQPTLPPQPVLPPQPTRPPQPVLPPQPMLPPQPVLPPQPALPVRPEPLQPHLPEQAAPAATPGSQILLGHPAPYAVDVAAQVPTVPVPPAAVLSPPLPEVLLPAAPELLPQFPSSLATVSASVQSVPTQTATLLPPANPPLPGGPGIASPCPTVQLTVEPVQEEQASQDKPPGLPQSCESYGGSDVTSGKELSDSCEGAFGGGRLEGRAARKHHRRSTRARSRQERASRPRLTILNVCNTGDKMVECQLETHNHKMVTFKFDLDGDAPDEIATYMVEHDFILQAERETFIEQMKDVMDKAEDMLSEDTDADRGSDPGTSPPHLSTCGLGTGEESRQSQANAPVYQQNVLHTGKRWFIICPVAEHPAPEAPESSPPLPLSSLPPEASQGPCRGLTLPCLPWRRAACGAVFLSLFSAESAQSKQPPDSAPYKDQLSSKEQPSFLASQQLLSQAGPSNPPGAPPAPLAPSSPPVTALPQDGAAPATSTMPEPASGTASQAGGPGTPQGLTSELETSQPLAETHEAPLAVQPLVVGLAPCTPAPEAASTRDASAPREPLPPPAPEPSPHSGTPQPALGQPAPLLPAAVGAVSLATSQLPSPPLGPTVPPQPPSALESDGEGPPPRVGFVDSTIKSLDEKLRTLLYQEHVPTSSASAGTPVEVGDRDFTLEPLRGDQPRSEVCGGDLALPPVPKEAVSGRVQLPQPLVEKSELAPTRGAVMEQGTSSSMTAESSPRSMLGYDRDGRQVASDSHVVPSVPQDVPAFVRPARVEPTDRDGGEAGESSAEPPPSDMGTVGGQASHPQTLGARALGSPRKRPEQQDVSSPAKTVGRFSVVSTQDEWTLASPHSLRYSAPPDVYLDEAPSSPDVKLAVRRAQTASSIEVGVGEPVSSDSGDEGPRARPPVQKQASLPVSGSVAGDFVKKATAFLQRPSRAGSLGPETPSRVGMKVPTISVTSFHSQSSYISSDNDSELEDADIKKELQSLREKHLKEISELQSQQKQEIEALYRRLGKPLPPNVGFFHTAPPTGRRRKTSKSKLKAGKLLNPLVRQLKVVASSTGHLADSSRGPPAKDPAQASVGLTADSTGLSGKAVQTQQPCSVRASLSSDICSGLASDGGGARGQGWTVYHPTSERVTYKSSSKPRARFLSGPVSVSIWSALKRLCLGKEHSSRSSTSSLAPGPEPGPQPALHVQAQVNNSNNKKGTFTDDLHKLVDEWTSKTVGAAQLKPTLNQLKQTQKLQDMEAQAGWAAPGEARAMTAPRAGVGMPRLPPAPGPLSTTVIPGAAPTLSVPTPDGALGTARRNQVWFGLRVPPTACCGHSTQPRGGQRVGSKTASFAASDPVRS
Sequence of Tyrosine-protein kinase Tec (Homo sapiens) (P42680 whole entry, looked up): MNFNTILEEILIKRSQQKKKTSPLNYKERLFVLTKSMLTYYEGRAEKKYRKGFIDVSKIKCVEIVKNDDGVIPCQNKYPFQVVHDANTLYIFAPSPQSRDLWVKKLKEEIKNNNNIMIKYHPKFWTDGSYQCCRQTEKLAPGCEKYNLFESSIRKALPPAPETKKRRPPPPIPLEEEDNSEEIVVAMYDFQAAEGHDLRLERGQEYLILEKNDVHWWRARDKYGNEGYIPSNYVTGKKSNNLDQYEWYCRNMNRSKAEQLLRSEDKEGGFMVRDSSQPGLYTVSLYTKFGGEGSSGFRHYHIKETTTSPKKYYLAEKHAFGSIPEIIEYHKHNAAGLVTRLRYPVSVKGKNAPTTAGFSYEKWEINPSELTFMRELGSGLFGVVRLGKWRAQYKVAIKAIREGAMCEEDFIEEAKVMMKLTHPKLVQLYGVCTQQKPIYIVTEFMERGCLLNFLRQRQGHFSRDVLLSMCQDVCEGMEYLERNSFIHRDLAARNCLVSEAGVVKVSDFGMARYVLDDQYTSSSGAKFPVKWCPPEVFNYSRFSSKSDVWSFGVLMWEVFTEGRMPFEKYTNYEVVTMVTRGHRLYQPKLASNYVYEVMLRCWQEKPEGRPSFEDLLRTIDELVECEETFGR
Sequence of MAP kinase-interacting serine/threonine-protein kinase 2 (Q9HBH9 whole entry, looked up): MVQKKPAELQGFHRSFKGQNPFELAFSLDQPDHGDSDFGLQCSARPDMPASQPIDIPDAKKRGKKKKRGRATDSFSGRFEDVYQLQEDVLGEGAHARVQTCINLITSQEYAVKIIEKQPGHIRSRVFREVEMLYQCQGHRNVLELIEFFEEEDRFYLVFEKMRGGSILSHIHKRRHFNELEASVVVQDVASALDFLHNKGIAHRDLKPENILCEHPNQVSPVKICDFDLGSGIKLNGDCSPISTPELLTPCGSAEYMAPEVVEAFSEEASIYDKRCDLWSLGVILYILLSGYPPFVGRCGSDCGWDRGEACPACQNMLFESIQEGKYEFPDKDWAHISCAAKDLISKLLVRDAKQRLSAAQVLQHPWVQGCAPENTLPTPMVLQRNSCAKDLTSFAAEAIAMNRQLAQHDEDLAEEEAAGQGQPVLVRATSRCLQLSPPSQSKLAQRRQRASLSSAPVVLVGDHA
Sequence of Aurora kinase B (Homo sapiens) (Q96GD4 whole entry): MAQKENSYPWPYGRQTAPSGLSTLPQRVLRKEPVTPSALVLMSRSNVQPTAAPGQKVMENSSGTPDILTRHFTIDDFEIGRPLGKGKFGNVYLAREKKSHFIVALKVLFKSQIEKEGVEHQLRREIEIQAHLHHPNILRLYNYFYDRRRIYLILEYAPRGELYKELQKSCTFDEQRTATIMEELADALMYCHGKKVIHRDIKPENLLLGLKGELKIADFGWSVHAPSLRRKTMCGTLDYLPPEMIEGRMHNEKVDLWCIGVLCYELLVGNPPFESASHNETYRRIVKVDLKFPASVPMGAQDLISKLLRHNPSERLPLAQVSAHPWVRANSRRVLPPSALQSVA

`CC(C)[C@H](NC(=O)c1cc(-c2cnn3cc(-c4ccc(OCCN5CCCCC5)cc4)cnc23)cs1)C(F)(F)F`: the inhibition – broadly, the percentage by which the read-out fell short of the control – in assay [1] was found to be 0%. Besides, the fold change (FC) in assay [2] turned out to be 0.
As for `O=C(N[C@@H](C1CC1)C(F)(F)F)c1cc(-c2cnn3cc(-c4ccc(F)cc4)cnc23)cs1`, the inhibition in [3] is 3%; in assay [4], 49%; in assay [5] it was 3%; in [6], 0%.
Regarding `CNC(=O)c1ccccc1Oc1nc(Nc2cc(OC)c(OC)c(OC)c2)ncc1Br`, the fold change (FC) in [7] and in assay [10] was 0.03 each time. The inhibition in assay [8] stood at 0%; in assay [9] it was 1%.
